{"source": "ChEMBL document CHEMBL1157586", "about": "(Bioorg Med Chem, 2010)", "key": {"[1]": {"biological_target": "Fibroblast growth factor receptor 1 (Homo sapiens, UniProt P11362)", "assay": "Inhibition of FGFR1 by scintillation proximity assay"}, "[2]": {"biological_target": "Cyclin-dependent kinase 1/cyclin B1 (Homo sapiens, UniProt P06493)", "assay": "Inhibition of CDK1/cyclin B", "format": "protein-complex assay"}, "[3]": {"biological_target": "Cell division cycle 7-related protein kinase (Homo sapiens, UniProt O00311)", "assay": "Inhibition of CDC7 by scintillation proximity assay"}, "[4]": {"system": "Mus musculus", "assay": "Toxicity in BALB/c nu/nu mouse assessed as body weight reduction at 10 to 30 mg/kg, iv QD for 10 consecutive days measured post last dose", "format": "organism-based", "design": "dose 10-30 mg/kg, route intravenous; scale not given: the % may be the effect or the level left", "conditions": "in vivo", "how_it_was_run": "(§1)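 Tumour-bearing nude mice were dosed iv once daily for 10 consecutive days, with compound dissolved in 5% dextrose; vehicle-treated mice served as controls. Doses were 10, 20 and 30 mg/kg in the A2780 model (starting day 8), and 10 and 20 mg/kg in the HCT-116 and BX-PC3 models. Body weight change was compared with controls, and gross autopsy was performed.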"}, "[5]": {"biological_target": "Serine/threonine-protein kinase Nek6 (Homo sapiens, UniProt Q9HC98)", "assay": "Inhibition of NEK6 by scintillation proximity assay"}, "[6]": {"biological_target": "ALK tyrosine kinase receptor (Homo sapiens, UniProt Q9UM73)", "assay": "Inhibition of ALK by scintillation proximity assay"}, "[7]": {"assay": "Clearance in nu/nu mouse at 10 mg/kg, iv", "format": "ADME, organism-based", "design": "dose 10 mg/kg, route intravenous", "conditions": "in vivo", "how_it_was_run": "(§2)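 Healthy nude mice given 10 mg/kg iv as the hydrochloride salt in 5% dextrose solution. Six mice in total, three per leg (iv and oral). Saphenous-vein blood taken predose and at 0.083, 0.5, 1, 6 and 24 h after iv dosing. Plasma separated by centrifugation (10,000g, 3 min, 4 °C) and stored at -80 °C until analysis.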"}, "[8]": {"biological_target": "Vascular endothelial growth factor receptor 3 (Homo sapiens, UniProt P35916)", "assay": "Inhibition of VEGFR3 by scintillation proximity assay"}, "[9]": {"assay": "Half life in nu/nu mouse at 10 mg/kg, iv", "format": "ADME, organism-based", "design": "dose 10 mg/kg, route intravenous", "conditions": "in vivo", "how_it_was_run": "as §2"}, "[10]": {"biological_target": "Aurora kinase A (Homo sapiens, UniProt O14965)", "sequence (O14965 whole entry)": "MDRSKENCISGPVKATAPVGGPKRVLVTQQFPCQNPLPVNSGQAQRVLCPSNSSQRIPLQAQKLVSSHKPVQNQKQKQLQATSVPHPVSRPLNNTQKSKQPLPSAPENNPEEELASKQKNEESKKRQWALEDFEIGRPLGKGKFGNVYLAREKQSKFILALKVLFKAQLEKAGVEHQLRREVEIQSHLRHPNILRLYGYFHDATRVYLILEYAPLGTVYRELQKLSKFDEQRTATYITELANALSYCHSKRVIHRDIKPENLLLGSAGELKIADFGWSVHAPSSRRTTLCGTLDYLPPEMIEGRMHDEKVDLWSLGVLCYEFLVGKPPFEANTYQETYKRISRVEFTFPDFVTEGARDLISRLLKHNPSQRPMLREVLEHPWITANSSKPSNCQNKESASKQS", "assay": "Inhibition of Aurora A by scintillation proximity assay"}, "[11]": {"assay": "Plasma protein binding in human by HPLC analysis", "format": "ADME, cell-free", "conditions": "read-out: PPB (converted)"}, "[12]": {"biological_target": "CYP3A4 (Homo sapiens, UniProt P08684)", "sequence (P08684 whole entry)": "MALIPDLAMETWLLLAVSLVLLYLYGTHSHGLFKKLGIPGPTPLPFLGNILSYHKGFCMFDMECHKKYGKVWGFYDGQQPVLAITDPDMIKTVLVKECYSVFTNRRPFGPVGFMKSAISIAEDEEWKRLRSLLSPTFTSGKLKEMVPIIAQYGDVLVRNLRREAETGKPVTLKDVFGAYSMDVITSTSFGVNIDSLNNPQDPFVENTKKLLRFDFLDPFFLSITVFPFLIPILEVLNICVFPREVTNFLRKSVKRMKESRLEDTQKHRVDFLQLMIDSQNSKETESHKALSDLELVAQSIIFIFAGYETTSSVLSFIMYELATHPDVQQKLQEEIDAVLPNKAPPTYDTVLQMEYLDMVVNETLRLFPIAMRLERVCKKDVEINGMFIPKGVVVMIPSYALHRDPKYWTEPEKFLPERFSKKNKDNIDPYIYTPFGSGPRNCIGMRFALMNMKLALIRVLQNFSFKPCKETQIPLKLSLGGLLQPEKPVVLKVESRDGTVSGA", "assay": "Inhibition of human CYP3A4 assessed as residual activity at 10 uM", "format": "ADME", "conditions": "read-out: Activity"}, "[13]": {"biological_target": "Protein kinase C alpha type (Homo sapiens, UniProt P17252)", "assay": "Inhibition of PKCalpha by scintillation proximity assay"}, "[14]": {"assay": "Cmax in nu/nu mouse at 10 mg/kg, iv", "format": "ADME, organism-based", "design": "dose 10 mg/kg, route intravenous", "conditions": "in vivo", "how_it_was_run": "as §2"}, "[15]": {"biological_target": "RAC-alpha serine/threonine-protein kinase (Homo sapiens, UniProt P31749)", "sequence (P31749 whole entry)": "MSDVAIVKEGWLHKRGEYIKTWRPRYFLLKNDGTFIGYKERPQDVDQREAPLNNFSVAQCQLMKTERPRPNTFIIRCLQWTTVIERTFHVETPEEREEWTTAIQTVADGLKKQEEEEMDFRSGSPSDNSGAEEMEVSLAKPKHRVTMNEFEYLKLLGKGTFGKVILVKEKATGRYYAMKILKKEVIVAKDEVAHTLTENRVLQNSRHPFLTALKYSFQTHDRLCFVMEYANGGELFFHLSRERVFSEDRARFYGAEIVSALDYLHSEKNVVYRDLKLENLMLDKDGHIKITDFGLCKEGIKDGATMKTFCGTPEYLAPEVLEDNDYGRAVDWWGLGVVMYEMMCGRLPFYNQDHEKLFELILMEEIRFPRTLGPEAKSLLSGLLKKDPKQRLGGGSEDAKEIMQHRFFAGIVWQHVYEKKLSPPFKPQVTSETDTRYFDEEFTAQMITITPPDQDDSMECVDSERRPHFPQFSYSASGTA", "assay": "Inhibition of AKT1"}, "[16]": {"biological_target": "Cyclin-dependent kinase 4/cyclin D1 (Homo sapiens, UniProt P11802)", "assay": "Inhibition of CDK4/cyclin D1 by scintillation proximity assay", "format": "protein-complex assay"}, "[17]": {"biological_target": "Glycogen synthase kinase-3 beta (Homo sapiens, UniProt P49841)", "assay": "Inhibition of GSK3-beta by scintillation proximity assay"}, "[18]": {"biological_target": "Serine/threonine-protein kinase PAK 4 (Homo sapiens, UniProt O96013)", "assay": "Inhibition of PAK4 by scintillation proximity assay"}, "[19]": {"assay": "AUC in nu/nu mouse at 10 mg/kg, iv", "format": "ADME, organism-based", "design": "dose 10 mg/kg, route intravenous", "conditions": "plasma", "how_it_was_run": "as §2"}, "[20]": {"biological_target": "Inhibitor of nuclear factor kappa-B kinase subunit beta (Homo sapiens, UniProt O14920)", "sequence (O14920 whole entry)": "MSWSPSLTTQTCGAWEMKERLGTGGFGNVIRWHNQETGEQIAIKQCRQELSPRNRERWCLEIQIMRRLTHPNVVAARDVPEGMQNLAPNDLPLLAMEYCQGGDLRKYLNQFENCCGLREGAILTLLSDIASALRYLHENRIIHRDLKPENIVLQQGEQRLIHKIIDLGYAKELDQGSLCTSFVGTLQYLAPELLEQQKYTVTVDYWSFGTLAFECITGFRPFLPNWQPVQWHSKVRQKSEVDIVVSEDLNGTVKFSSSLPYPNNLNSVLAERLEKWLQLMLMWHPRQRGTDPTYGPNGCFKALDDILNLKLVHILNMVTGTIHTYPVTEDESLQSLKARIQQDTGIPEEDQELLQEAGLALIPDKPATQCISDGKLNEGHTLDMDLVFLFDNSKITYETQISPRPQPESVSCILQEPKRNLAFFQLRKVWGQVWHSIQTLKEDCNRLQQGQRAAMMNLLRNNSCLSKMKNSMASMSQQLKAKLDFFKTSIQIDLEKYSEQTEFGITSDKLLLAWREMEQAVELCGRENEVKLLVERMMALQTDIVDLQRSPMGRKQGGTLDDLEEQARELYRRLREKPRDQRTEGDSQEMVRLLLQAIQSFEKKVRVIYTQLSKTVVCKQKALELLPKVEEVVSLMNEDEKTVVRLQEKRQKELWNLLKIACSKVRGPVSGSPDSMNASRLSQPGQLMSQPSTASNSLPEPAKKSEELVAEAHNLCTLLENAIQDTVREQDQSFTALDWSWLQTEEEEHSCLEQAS", "assay": "Inhibition of IKK2 by scintillation proximity assay"}, "[21]": {"biological_target": "High affinity nerve growth factor receptor (Homo sapiens, UniProt P04629)", "sequence (P04629 whole entry)": "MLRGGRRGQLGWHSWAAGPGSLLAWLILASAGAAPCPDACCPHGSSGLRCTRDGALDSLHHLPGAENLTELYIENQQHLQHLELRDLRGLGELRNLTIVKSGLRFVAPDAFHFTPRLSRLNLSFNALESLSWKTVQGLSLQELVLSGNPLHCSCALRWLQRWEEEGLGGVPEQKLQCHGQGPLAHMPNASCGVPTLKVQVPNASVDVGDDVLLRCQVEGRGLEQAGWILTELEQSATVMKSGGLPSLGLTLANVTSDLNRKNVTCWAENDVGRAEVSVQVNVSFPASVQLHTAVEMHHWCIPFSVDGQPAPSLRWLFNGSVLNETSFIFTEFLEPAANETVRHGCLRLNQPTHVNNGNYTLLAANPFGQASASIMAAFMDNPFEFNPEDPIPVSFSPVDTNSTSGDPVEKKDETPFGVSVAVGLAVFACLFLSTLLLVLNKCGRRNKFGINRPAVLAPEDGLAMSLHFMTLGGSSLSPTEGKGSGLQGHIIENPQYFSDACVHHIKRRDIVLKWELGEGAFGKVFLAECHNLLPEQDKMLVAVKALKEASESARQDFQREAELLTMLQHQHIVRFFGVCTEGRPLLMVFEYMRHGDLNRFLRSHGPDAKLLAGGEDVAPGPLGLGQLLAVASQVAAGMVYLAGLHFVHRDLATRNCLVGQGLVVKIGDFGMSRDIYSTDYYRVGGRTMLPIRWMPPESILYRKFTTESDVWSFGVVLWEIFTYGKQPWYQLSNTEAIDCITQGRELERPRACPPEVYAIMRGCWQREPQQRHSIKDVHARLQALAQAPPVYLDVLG", "assay": "Inhibition of TRKA"}, "[22]": {"assay": "Solubility in 5% dextrose solution", "format": "physicochemical"}, "[23]": {"biological_target": "Aurora kinase B (Homo sapiens, UniProt Q96GD4)", "assay": "Inhibition of Aurora B by scintillation proximity assay"}, "[24]": {"assay": "Volume of distribution at steady state in nu/nu mouse at 10 mg/kg, iv", "format": "ADME, organism-based", "design": "dose 10 mg/kg, route intravenous", "conditions": "in vivo, read-out: Vdss", "how_it_was_run": "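Healthy nude mice received a single 10 mg/kg iv dose as the hydrochloride salt in 5% dextrose; six mice were used in total across the iv and oral legs. Saphenous-vein blood was drawn predose and at 0.083, 0.5, 1, 6 and 24 h. Samples were spun at 10,000g for 3 min at 4 °C, and plasma was stored at −80 °C until analysis.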"}, "[25]": {"biological_target": "Receptor-type tyrosine-protein kinase FLT3 (Homo sapiens, UniProt P36888)", "sequence (P36888 whole entry)": "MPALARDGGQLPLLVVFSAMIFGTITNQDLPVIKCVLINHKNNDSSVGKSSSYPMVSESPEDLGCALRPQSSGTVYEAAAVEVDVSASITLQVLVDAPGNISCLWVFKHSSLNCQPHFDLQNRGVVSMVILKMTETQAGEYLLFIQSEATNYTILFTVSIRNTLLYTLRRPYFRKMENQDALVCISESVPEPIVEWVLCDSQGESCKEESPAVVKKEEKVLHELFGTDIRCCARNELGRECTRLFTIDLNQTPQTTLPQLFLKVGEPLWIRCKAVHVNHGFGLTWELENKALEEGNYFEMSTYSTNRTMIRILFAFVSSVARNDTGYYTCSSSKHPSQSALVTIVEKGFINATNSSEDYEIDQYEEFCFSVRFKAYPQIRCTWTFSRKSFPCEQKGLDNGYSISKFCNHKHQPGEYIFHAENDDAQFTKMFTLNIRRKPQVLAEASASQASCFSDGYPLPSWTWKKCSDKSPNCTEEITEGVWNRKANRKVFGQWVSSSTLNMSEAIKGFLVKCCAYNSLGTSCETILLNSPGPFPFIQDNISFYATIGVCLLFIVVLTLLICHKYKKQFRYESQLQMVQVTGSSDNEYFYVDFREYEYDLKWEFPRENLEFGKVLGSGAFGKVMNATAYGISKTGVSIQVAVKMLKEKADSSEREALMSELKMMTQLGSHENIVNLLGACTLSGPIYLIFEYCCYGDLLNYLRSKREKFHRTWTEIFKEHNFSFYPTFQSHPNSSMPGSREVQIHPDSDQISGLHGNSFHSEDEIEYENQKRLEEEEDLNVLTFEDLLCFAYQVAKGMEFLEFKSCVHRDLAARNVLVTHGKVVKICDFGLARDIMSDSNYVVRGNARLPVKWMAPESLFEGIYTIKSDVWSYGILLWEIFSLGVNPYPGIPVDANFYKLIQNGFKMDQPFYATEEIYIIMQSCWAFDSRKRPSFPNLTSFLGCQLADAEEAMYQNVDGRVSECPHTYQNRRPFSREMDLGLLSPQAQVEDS", "assay": "Inhibition of FLT3 by scintillation proximity assay"}, "[26]": {"assay": "Solubility at pH 7", "format": "physicochemical", "conditions": "buffer"}, "[27]": {"biological_target": "Insulin-like growth factor 1 receptor (Homo sapiens, UniProt P08069)", "assay": "Inhibition of IGF1R by scintillation proximity assay"}, "[28]": {"biological_target": "Tyrosine-protein kinase JAK2 (Homo sapiens, UniProt O60674)", "assay": "Inhibition of JAK2 by scintillation proximity assay"}, "[29]": {"biological_target": "Serine/threonine-protein kinase PLK1 (Homo sapiens, UniProt P53350)", "assay": "Inhibition of PLK1"}, "[30]": {"biological_target": "Serine/threonine-protein kinase Chk1 (Homo sapiens, UniProt O14757)", "assay": "Inhibition of CHK1 by scintillation proximity assay"}, "[31]": {"biological_target": "cAMP-dependent protein kinase catalytic subunit alpha (Homo sapiens, UniProt P17612)", "assay": "Inhibition of PKAalpha by scintillation proximity assay"}, "[32]": {"system": "Mus musculus", "assay": "Toxicity in BALB/c nu/nu mouse at 10 to 30 mg/kg, iv QD for 10 consecutive days measured post last dose", "format": "organism-based", "design": "dose 10-30 mg/kg, route intravenous", "conditions": "in vivo", "how_it_was_run": "as §1"}, "[33]": {"biological_target": "Mitogen-activated protein kinase 14 (Homo sapiens, UniProt Q16539)", "assay": "Inhibition of p38alpha"}, "[34]": {"biological_target": "MAP kinase-activated protein kinase 2 (Homo sapiens, UniProt P49137)", "sequence (P49137 whole entry)": "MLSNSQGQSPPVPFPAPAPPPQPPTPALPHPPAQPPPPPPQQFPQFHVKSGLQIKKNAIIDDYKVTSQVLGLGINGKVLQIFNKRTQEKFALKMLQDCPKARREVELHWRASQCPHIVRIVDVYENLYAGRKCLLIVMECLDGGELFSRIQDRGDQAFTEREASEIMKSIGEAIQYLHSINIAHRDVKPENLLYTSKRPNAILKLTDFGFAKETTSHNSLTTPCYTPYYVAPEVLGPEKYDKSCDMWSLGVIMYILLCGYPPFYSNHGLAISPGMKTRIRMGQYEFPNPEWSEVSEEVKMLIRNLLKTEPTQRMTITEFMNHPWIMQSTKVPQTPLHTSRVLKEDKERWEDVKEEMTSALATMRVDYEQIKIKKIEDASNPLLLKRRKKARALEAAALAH", "assay": "Inhibition of MAPKAPK2 by scintillation proximity assay"}, "[35]": {"biological_target": "Cyclin-dependent kinase 5/CDK5 activator 1 (Homo sapiens, UniProt Q00535)", "assay": "Inhibition of CDK5/p25 by scintillation proximity assay", "format": "protein-complex assay"}, "[36]": {"biological_target": "Cyclin-dependent kinase 7/ cyclin H (Homo sapiens, UniProt P50613)", "sequence (P51946 whole entry)": "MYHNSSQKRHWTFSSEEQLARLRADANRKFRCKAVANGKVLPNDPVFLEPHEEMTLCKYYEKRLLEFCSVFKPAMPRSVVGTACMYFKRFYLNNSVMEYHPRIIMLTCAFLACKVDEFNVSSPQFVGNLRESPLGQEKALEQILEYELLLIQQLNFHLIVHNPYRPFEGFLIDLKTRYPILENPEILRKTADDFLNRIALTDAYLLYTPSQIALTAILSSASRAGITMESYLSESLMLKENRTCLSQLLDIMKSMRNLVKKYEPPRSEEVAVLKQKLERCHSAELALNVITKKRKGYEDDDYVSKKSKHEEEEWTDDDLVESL", "sequence (P50613 whole entry)": "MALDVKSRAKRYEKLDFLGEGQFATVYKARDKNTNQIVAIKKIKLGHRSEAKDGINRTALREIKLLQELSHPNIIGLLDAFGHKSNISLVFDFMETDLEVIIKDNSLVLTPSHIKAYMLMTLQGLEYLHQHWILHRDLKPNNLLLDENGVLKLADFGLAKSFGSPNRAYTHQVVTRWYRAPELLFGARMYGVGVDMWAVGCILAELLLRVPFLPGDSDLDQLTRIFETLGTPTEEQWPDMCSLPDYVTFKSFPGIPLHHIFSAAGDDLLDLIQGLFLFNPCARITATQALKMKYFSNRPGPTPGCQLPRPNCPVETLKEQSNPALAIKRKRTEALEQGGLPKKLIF", "assay": "Inhibition of CDK7/cyclin H by scintillation proximity assay", "format": "protein-complex assay"}}}
{"smiles": "CC(C)CC(=O)Nc1[nH]nc2c1CN(C(=O)C1CCN(C)CC1)C2(C)C", "note": "[PHA-793887]", "values": [{"measurement": "IC50", "setting": "[1]", "value": "> 10", "unit": "µM"}, {"measurement": "IC50", "setting": "[2]", "value": 0.06, "unit": "µM"}, {"measurement": "IC50", "setting": "[3]", "value": "> 10", "unit": "µM"}, {"measurement": "Activity", "setting": "[4]", "value": "< 10", "unit": "%"}, {"measurement": "IC50", "setting": "[5]", "value": "> 10", "unit": "µM"}, {"measurement": "IC50", "setting": "[6]", "value": "> 10", "unit": "µM"}, {"measurement": "clearance", "setting": "[7]", "value": 23.9, "unit": "mL/min/kg"}, {"measurement": "IC50", "setting": "[8]", "value": "> 10", "unit": "µM"}, {"measurement": "half-life", "setting": "[9]", "value": 4.1, "unit": "h"}, {"measurement": "IC50", "setting": "[10]", "value": "> 10", "unit": "µM"}, {"measurement": "fraction unbound", "setting": "[11]", "value": 0.46}, {"measurement": "activity at 10 µM", "setting": "[12]", "value": 91, "unit": "%"}, {"measurement": "IC50", "setting": "[13]", "value": "> 10", "unit": "µM"}, {"measurement": "Cmax", "setting": "[14]", "value": 36.5, "unit": "µM"}, {"measurement": "IC50", "setting": "[15]", "value": "> 10", "unit": "µM"}, {"measurement": "IC50", "setting": "[16]", "value": 0.062, "unit": "µM"}, {"measurement": "IC50", "setting": "[17]", "value": 0.079, "unit": "µM"}, {"measurement": "IC50", "setting": "[18]", "value": "> 10", "unit": "µM"}, {"measurement": "AUC", "setting": "[19]", "value": 19.2, "unit": "µM·h"}, {"measurement": "IC50", "setting": "[20]", "value": "> 10", "unit": "µM"}, {"measurement": "IC50", "setting": "[21]", "value": "> 10", "unit": "µM"}, {"measurement": "solubility", "setting": "[22]", "value": 10000, "unit": "µg/mL"}, {"measurement": "IC50", "setting": "[23]", "value": "> 10", "unit": "µM"}, {"measurement": "Vd", "setting": "[24]", "value": 1.36, "unit": "L/kg"}, {"measurement": "IC50", "setting": "[25]", "value": "> 10", "unit": "µM"}, {"measurement": "solubility", "setting": "[26]", "value": "> 225", "unit": "µM"}, {"measurement": "IC50", "setting": "[27]", "value": "> 10", "unit": "µM"}, {"measurement": "IC50", "setting": "[28]", "value": "> 10", "unit": "µM"}, {"measurement": "IC50", "setting": "[29]", "value": "> 10", "unit": "µM"}, {"measurement": "IC50", "setting": "[30]", "value": "> 10", "unit": "µM"}, {"measurement": "IC50", "setting": "[31]", "value": "> 10", "unit": "µM"}, {"measurement": "Activity", "setting": "[32]", "value": "Non-toxic"}, {"measurement": "IC50", "setting": "[33]", "value": "> 10", "unit": "µM"}, {"measurement": "IC50", "setting": "[34]", "value": "> 10", "unit": "µM"}, {"measurement": "IC50", "setting": "[35]", "value": 0.005, "unit": "µM"}, {"measurement": "IC50", "setting": "[36]", "value": 0.01, "unit": "µM"}]}
